UBC13 inh: blocks human UBC13 polyubiquitin chain formation; P61088; TR-FRET; inhibition, % at 20 µM; hit rate 0.47% among 330,000; AID 485273; in the data active = inhibition above about 45%, passing the limit was not always enough
Target sequence (P61088 whole entry, looked up): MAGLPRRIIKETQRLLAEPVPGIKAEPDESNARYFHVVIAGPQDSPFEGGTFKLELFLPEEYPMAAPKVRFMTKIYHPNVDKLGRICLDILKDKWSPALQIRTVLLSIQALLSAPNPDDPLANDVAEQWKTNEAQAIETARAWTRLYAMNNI
Granule exo inh: lytic granule exocytosis inhibition; AID 651702; TALL-104 LAMP-1 surface exposure, flow cytometry; cells stimulated with thapsigargin and PMA; hit rate 0.66% among 360,000; inhibition, % at 10 µM;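 active = inhibition above about 55%, limit read from the data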
hiPSC survival: enhancers of human iPSC single-cell survival; hiPSC single-cell survival, ATPlite luminescence; 100% = ROCK inhibitor wells, 0% = DMSO; survival enhancement, % at 20 µM; hit rate 0.044% among 360,000; in the data active = survival enhancement above about 18%;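 note: cells exposed to compounds for 16 hours before the ATP read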
MPTP block: inhibitors of mitochondrial permeability transition pore; isolated mouse mitochondria, Ca2+ swelling absorbance, 30 min; inhibition, % at 10 µM; hit rate 1.4% among 360,000; AID 602449;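 active = inhibition of 50% or more, scaled per plate between neutral and stimulator controls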
Apaf1 inhib: human Apaf-1 inhibition | reconstituted apoptosome caspase-3 activity, DEVD-Rh110 fluorescence | inhibition, % at 20 µM | hit rate 0.71% among 330,000 | AID 489030; active = inhibition of at least 40% at 20 µM
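System: Apoptosome proteins | Medium: Hepes pH 7.5 with detergent and BSA | Also added: Cytochrome c trigger plus (Z-DEVD)2-Rh110 caspase-3 substrate | Incubation: 30 min compound preincubation, 50 min activation, room temperature | Detection: Rhodamine 110 fluorescence at Ex 480/Em 540 nm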
MIN6 prolif: induces beta-cell replication in MIN6 cells; AID 2380; MIN6 cells proliferation, ATPlite luminescence, 48 h; cells starved in 0.2% serum; 100% = growth in 10% serum; proliferation, % at 10 µM; hit rate 0.29% among 330,000;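 active = compounds whose signal lies at least 3.5 SD above the mean of all wells on their plate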
MPTP counter: membrane potential counter-screen of mitochondrial pore inhibitors. isolated mitochondria, Rhodamine 123 fluorescence. shares compounds with MPTP block. hit rate 78% among 5,000. AID 624504. inhibition, % at 10 µM; in the data active = inhibition above about 22%
MPTP swell DR: MPTP inhibition, dose response swelling confirmation; shares compounds with MPTP block; isolated mitochondria swelling, absorbance; IC50, µM; hit rate 58% among 780; AID 651561; in the data active = IC50 below about 20 µM
MPTP cs DR: counter-screen for mitochondrial permeability transition pore inhibitors, dose response. IC50, µM. AID 651564. hit rate 49% among 780. shares compounds with MPTP block. isolated mitochondria counterscreen, fluorescence read-out; in the data active = IC50 below about 80 µM
Numbers stand for hits; . = inactive; / = no result given. This is a sample that favours compounds with a hit; in the whole collection about 3% have one here.

SMILES	UBC13 inh	Granule exo inh	hiPSC survival	MPTP block	Apaf1 inhib	MIN6 prolif	MPTP counter	others
CN1CCN(c2ccc(NC(=O)c3sc4ccccc4c3Cl)cc2)CC1	.	.	.	.	.	.	/
O=C(Nc1nc2c(s1)CCCC2)c1nn(Cc2ccccc2)c(=O)c2ccccc12	.	.	.	59	.	.	.	MPTP swell DR=.;MPTP cs DR=.
O=C(Nc1ccccc1[N+](=O)[O-])c1cccc(N2C(=O)CCC2=O)c1	.	.	.	.	.	.	/
C=CC[N@@+]12CC[C@]34c5ccccc5N5/C=C6\C7N(/C=C(\C53)[C@@H](C[C@@H]41)/C(=C/CO)C2)c1ccccc1[C@@]71CC[N@@+]2(CC=C)C/C(=C\CO)[C@@H]6C[C@@H]12 (stereo partly drawn)	.	.	.	.	.	.	/
NC(=O)c1ccccc1NC(=O)c1cccc(C(=O)Nc2ccccc2C(N)=O)n1	.	.	.	.	.	.	/
CN(C)c1nn(C(=O)Nc2cccc(C(F)(F)F)c2)cc1-c1ccccc1	.	.	.	90	.	.	101
CCCCc1c(-c2ccc(F)cc2)ncn1CCc1ccccc1OC	/	.	.	.	/	/	/
CCN(CC)S(=O)(=O)c1ccc(Oc2ccc(S(=O)(=O)N(CC)CC)cc2)cc1	.	.	.	96.8	.	.	89.1
Cc1c(NC(=O)CCN2C(=O)c3ccccc3C2=O)c(=O)n(-c2ccccc2)n1C	.	.	.	.	.	.	/
Cc1oc(-c2cccc(Cl)c2)nc1CN1CCCC(C(=O)NC(C)c2ccc3c(c2)OCCO3)C1 (stereo not drawn)	.	.	.	51	.	.	.	MPTP swell DR=12;MPTP cs DR=20
CN(NC(=O)Nc1ccc(Cl)cc1)c1ncc(C(F)(F)F)cc1Cl	.	.	.	87.8	.	.	91.3
O=C1NC[C@H](CCCCN2CCN(CCc3ccccc3)C(=O)C2=O)N(Cc2ccccc2)C1=O	/	.	.	.	/	/	/
CC(C)COc1ccc(-c2nnc(-c3ccncc3)o2)cc1	.	.	.	59	.	.	51
C/C(=N\Nc1ccc([N+](=O)[O-])cc1)c1ccc(C#N)cc1	.	.	.	.	.	.	/
CCn1c(SCc2ccccc2)nc2c1c(=O)[nH]c(=O)n2C	.	.	.	.	.	.	/
Cc1ccc2[nH]c(C(=O)N/N=C/c3ccccc3O)c(C)c2c1	.	.	.	.	.	.	/
CCOc1ccccc1/C=C/c1onc(C)c1S(=O)(=O)N1CCC(C(=O)NC)CC1	.	.	.	.	.	.	/
C/C(=N\OC(=O)Nc1ccc(Cl)cc1)c1ncc(C(F)(F)F)cc1N1CCOCC1	.	.	.	98.6	.	.	93.6
C/C(=N\NC(=O)c1ccccc1OCCOc1ccccc1)c1ccccc1F	.	.	.	.	.	.	/
COc1cc(CC(=O)OCC(=O)Nc2ccc(N(C)C)cc2)cc(OC)c1OC	.	.	.	.	.	.	/
CC(C)(C)c1ccc(NC(=O)N2CCN(c3ccc([N+](=O)[O-])cn3)CC2)cc1	.	.	.	66.9	.	.	54.3
CC1(C(=O)NS(=O)(=O)c2ccccc2C(F)(F)F)CCN1C(=O)CCc1ccccc1 (stereo not drawn)	/	.	.	.	/	/	/
Cc1ccc(C(=O)OCC(=O)N2CCNC2=O)c(C)c1	.	.	.	.	.	.	/
CC(C)(C)c1ccc(C(=O)NCCN2CCOCC2)cc1	.	.	.	.	.	.	/
COC(=O)c1ccc(C(=O)OC)c(NC(=O)C2CCCO2)c1 (stereo not drawn)	.	.	.	.	.	.	/
SMILES	UBC13 inh	Granule exo inh	hiPSC survival	MPTP block	Apaf1 inhib	MIN6 prolif	MPTP counter	others
CC1=C(C(=O)N(C)C)CC(CC(=O)NCCN2CCOCC2)C(=O)N1Cc1ccc(F)cc1 (stereo not drawn)	/	.	.	.	/	/	/
CC(=O)c1ccc(NC(=S)N2CCC(Cc3ccccc3)CC2)cc1	.	.	.	61.4	.	.	43.5
CCCCNCCOCCOc1ccc(C)cc1Br	.	.	.	61	.	.	.	MPTP swell DR=.;MPTP cs DR=.
COc1ccc(CCN(C)C2CCCN(S(=O)(=O)c3ccccc3F)C2)cc1OC (stereo not drawn)	.	.	.	.	.	.	/
OC(COc1ccc(OCC(O)CN2CCN(Cc3ccccc3)CC2)cc1)CN1CCN(Cc2ccccc2)CC1 (stereo not drawn)	.	.	.	53.7	.	.	.	MPTP swell DR=12.4;MPTP cs DR=29.6
O=C(Nc1cccc(Cl)c1)OCCN1CCN(Cc2ccccc2)CCC1=O	.	.	.	93	.	.	89
CC(=O)N1CCN(S(=O)(=O)c2cccc(C(=O)OCC(=O)N(Cc3ccccc3)C(C)(C)C)c2)CC1	.	.	.	.	.	.	/
COc1cccc(C(C(=O)NCc2ccccc2)N2CCN(c3ccccc3F)CC2)c1OC (stereo not drawn)	/	.	/	.	/	/	/
COC1CCC2(C)C(=CCC3C4CC(O)CC4(C)CCC32)C1 (stereo not drawn)	/	.	.	81	/	/	73
CC(=O)Oc1c(C)cc(Cl)cc1C(=O)Nc1ccc([N+](=O)[O-])cc1Cl	.	.	.	85	.	.	91
O=C(/C=C/c1ccccc1)NC(NC(=S)Nc1cccc(Cl)c1)C(Cl)(Cl)Cl (stereo not drawn)	.	.	.	93	.	.	84
COC(=O)C1(CC2CC(c3cccc(Br)c3)=NO2)CCN(C(=O)OC(C)(C)C)CC1 (stereo not drawn)	.	.	.	54	.	.	57
CN1CCN(C(c2ccc(Cl)cc2)c2cc(Cl)c3cccnc3c2O)CC1 (stereo not drawn)	.	.	.	75	.	.	.
Cc1cccc(OCCCCNCc2ccccc2)c1	.	.	.	59	.	.	.	MPTP swell DR=6.8;MPTP cs DR=.
CC(N=c1ccccn1C(=O)Nc1cccc(C(F)(F)F)c1)c1ccco1 (stereo not drawn)	.	.	.	90	.	.	84
Cc1ccc(-c2csc3ncnc(N4CCN(Cc5ccccc5)CC4)c23)cc1	.	.	.	.	.	.	/
COc1ccc(NS(=O)(=O)c2ccc(N/N=C(\C)c3ccncc3)c([N+](=O)[O-])c2)cc1	.	.	.	68	.	.	20
CSc1ccccc1OC1CCN(Cc2ccccc2)CC1	.	.	.	54	.	.	.	MPTP swell DR=.;MPTP cs DR=63
COCCCNc1ccn2nc(-c3cccc(OCc4ccccc4)c3)cc2n1	/	.	.	.	/	/	/
COc1ccc(Cn2c(C)c(C)c(C#N)c2NC(=O)Nc2ccc(Cl)cc2)cc1	.	.	.	94	.	.	78
O=C(Nc1cccc(C(=O)NC2CC2)c1)c1ccc(Cl)c(S(=O)(=O)N2CCOCC2)c1	.	.	.	.	.	.	/
O=[N+]([O-])c1cccc(/C=N\N=C2c3ccccc3-c3ccccc32)c1O	.	.	.	104	.	.	.
CC1(C)SC(=S)N(/N=C/c2ccccc2)C1N(O)C(=O)Nc1ccc([N+](=O)[O-])cc1 (stereo not drawn)	.	.	.	101	.	.	98
COc1ccccc1NS(=O)(=O)c1ccc(N/N=C(\C)C(C)C)c([N+](=O)[O-])c1	.	.	.	76	.	.	55
Cn1cc(NC(=O)Nc2ccc(C(F)(F)F)cc2)c(C(F)(F)F)n1	.	.	.	66	.	.	86
OC[C@@H]1CN(Cc2ccncc2)C[C@H](n2cnc3c(N4CCOCC4)ncnc32)O1	/	.	.	.	/	/	/
COc1ccc(COc2ccccc2C(=O)NCc2ccccc2)cc1F	.	.	.	95.7	.	.	88.4
Nc1cc(S(=O)(=O)c2ccc(N3CCCCC3)c(N)c2)ccc1N1CCCCC1	/	.	.	94	/	/	105

Compound activity deposited in PubChem by several laboratories.
